Data set [1] has as its system Staphylococcus aureus. In words: Antibiofilm activity against 24 hrs preformed biofilm of Staphylococcus aureus ATCC 29213 assessed as biofilm viability at 32 ug/ml incubated for 24 hrs by crystal violet staining analysis (reference value: 18.9 1og10CFU). It is filed as functional. Conditions: dose 32 µg/ml.
A further data set concerns HeLa. As to the kind of experiment: Cytotoxicity against human HeLa cells assessed as cell morphology at 1 to 4 ug/mL incubated for 24 hrs by optical microscopy. It is filed as cell-based. The settings on record: dose 1-4 µg/ml. A digest of the protocol:
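HeLa cells were kept in DMEM with 10% FBS at 37 °C and 5% CO2. Cells were seeded in 12-well plates, allowed to adhere overnight and exposed to 1, 2 or 4 µg/mL for 24 h. Untreated wells were the negative control and 0.1% Triton X-100 the positive control. After a PBS wash, morphology was imaged by inverted microscopy with a 10× objective. Three repeats.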

Data set [2] concerns Staphylococcus aureus. As to the kind of experiment: Bactericidal activity against early exponential phase of Staphylococcus aureus ATCC 29213 at 6X MIC measured after 6 hrs by time-kill kinetic assay. It is filed as functional, organism-based. In outline:
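An overnight culture was diluted 1:10,000 in MHB and shaken at 225 rpm and 37 °C for 2 h (early exponential phase), then exposed to compound. Samples taken at intervals were centrifuged, resuspended in PBS, plated as tenfold dilutions on MHA and incubated overnight at 37 °C. CFU/mL were counted. Biological replicates were run.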

Data set [3] has as its system Staphylococcus aureus. In words: Antibiofilm activity against 24 hrs preformed biofilm of Staphylococcus aureus ATCC 29213 assessed as eradication of preformed biofilm incubated for 24 hrs by crystal violet staining assay. It is filed as functional.

This note sets out measurements from ChEMBL document CHEMBL4673214, “Synthesis and antibacterial bioactivities of cationic deacetyl linezolid amphiphiles” (Eur J Med Chem, 2018).

Activity calls are given as the source filed them. The rule behind the calls is not given here.

`CCCCCCCCCCCN(C[C@H]1CN(c2ccc(N3CCOCC3)c(F)c2)C(=O)O1)C(=O)[C@@H](N)CCCCN.Cl.Cl`: the Activity with Staphylococcus aureus [1] is recorded as 7.5 log10CFU. The Activity result in the data set on HeLa is given as “Non-Toxic”. Besides, the result in the data set on Staphylococcus aureus [2] was Active. In the data set on Staphylococcus aureus [3], the MBEC stood at 64 µg/mL, the MBEC80 was 50.2 µg/mL and the MBEC90 came out at 59.8 µg/mL.
